Hits are enriched below; roughly 5.9% of the tested compounds scored in any of these assays.
MT1-MMP txn act: MT1-MMP promoter transcription activation; AID 750; activation factor at 10 µM; 0.16% of 86,000 active; HT1080 MT1-MMP promoter luciferase reporter, luminescence, overnight; active compounds read high;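 active = activation factor of at least 2 for MT1-MMP transcription at 10 µM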
HUVEC inhibit: inhibitors of human endothelial cell proliferation; HUVEC proliferation, CellTiter-Glo luminescence, 72 h; active compounds read low; 1.1% of 86,000 active; viability, % at 10 µM (by protocol); AID 648;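 active = viability at or below 30%; inactive = viability above 30%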;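 note: 100% = median luminescence of DMSO-only cell control wells on each plate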
H69AR growth 86K: blocks growth of human H69AR lung tumor cells. viability, % at 10 µM. 6% of 85,000 active. H69AR lung tumor viability, ATP luminescence, 72 h; active compounds read low;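 active = viability at or below 40%; inactive = viability above 40%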;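 note: multidrug resistant small cell line overexpressing MRP-1 efflux transporter; 100% = mean luminescence of untreated control wells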
Fibroblast inh: blocks proliferation of human lung fibroblasts | LL 47 human lung fibroblast viability, ATP luminescence; active compounds read low | viability, % at 10 µM | 1.1% of 85,000 active;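 active = viability at or below 50% in the single dose screen; inactive = viability above 50%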;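 note: compound exposure lasted 72 h before the ATP readout; 100% = median luminescence of untreated cell-only wells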
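Test system: LL 47 human lung fibroblasts / Quantity: 1,150 cells in each well / Medium: IMEM growth medium with 15% fetal bovine serum / Incubation: 72 h compound exposure at 37 °C after overnight plating / Detection: CellTiter-Glo luminescence measuring cellular ATP / Read-out: % viability versus median cells-only luminescence / Benchmarks: cell-only wells, no compound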
Jurkat tox 60K: cytotoxicity toward Jurkat cells; inhibition, % at 4 µM; 1.2% of 56,000 active; Jurkat E6.1 viability, ATP luminescence, 48 h;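 active = inhibition above the mean inhibition of all tested compounds plus 3 SD, cut at about 28% in these data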
Pyk2 oligo antag: blocks oligomerization of human Pyk2 in cells; Q14289; Q293 cells, Pyk2 FERM NanoBiT luminescence; active compounds read low; z-score (the deposit names both 25 µM and 10 µM); 0.83% of 99,000 active; AID 1347419;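 active = Z-score of -3 or lower, scaled per plate to the spread of control and sample wells; inactive = z-score above -3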;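 note: negative z-score means lost luminescence so less FERM oligomerization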
Target sequence (Q14289 whole entry, looked up): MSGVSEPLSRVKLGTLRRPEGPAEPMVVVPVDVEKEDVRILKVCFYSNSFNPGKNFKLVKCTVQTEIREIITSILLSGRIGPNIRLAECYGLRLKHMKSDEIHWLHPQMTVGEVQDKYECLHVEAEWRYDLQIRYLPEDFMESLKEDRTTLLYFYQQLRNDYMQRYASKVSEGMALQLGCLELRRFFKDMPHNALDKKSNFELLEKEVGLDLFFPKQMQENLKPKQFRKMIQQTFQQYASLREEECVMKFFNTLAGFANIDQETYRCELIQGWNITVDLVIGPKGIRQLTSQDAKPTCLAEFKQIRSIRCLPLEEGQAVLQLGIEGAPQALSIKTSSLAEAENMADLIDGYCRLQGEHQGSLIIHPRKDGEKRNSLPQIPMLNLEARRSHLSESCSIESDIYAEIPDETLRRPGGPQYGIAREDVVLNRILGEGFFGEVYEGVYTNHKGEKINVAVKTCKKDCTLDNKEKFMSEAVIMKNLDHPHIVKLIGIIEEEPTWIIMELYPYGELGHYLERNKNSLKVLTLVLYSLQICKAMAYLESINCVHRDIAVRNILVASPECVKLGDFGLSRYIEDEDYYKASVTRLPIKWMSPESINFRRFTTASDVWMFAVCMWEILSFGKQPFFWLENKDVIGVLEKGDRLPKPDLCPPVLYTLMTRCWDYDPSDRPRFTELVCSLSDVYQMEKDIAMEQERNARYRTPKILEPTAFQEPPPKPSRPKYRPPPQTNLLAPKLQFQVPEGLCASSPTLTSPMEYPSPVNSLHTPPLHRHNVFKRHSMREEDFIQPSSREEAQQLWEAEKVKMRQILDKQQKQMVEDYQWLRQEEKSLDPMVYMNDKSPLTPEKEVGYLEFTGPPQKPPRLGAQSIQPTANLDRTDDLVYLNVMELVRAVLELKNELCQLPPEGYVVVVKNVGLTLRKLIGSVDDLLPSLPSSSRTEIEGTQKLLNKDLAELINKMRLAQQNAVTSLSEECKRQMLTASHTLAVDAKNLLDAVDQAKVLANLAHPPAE
* hit, by the source's call; . = no result shown.

SMILES | MT1-MMP txn act | HUVEC inhibit | H69AR growth 86K | Fibroblast inh | Jurkat tox 60K | Pyk2 oligo antag
O=c1c2ccccc2nc(SCc2cn3ccsc3n2)n1-c1ccc(F)cc1 | 1 | 106.7 | 41.1 | . | 3.1 | -3.26*
O=C(Nc1nc2nc(-c3ccccc3)cc(-c3ccccc3)n2n1)c1ccco1 | 1.1 | . | . | . | 0.8 | -3.49*
O=C(Cn1c(=O)oc2ccccc21)NC(=O)NCc1ccco1 | 1.1 | 89.7 | 97.3 | 101.2 | . | 0.27
CCCn1c(SCC(=O)NC(C)(C)C)nnc1C(C)C | 1 | 96.4 | 90.9 | 101.2 | 2.2 | 0.06
CCOC(=O)c1ccccc1OCc1cc(/C=N/n2cncn2)ccc1OC | 1.1 | 81.3 | 33.6* | 99.1 | . | -0.87
O=C(NC1CCCCC1)N1CCCC(c2nc(-c3ccc(S(=O)(=O)N4CCCC4)cc3)no2)C1 (centres undefined) | 1 | 88.3 | 34.6* | 88.4 | -0.6 | -1.89
Cn1c(C(C#N)C(=O)c2sc3ccccc3c2Cl)nc2ccccc21 (centres undefined) | 1.1 | 78.3 | 17.1* | 90.2 | 5.5 | -0.83
COc1cccc2c1OC[C@@H](CO)[C@H]2N(C)C(=O)Nc1ccc(Cl)cc1Cl | . | . | . | . | . | -0.37
COC(=O)CC1Oc2cc3oc4c5ccccc5oc(=O)c4c3cc2O1 (centres undefined) | 1.1 | . | . | . | . | .
CCCCCCCC(=O)NN=C1CCN(Cc2ccccc2)CC1 | . | . | . | . | . | 0.1
Cc1ccc(NC(=O)CSc2nc3ccccc3c(=O)n2CCCC(=O)N2CCCC2)cc1 | 1.3 | 60.6 | 14.9* | 76.9 | . | -1.56
CCC/C=C(\CCC)C(NP(=O)(c1ccccc1)c1ccccc1)c1ccc(C(F)(F)F)cc1 (centres undefined) | 1.2 | . | . | . | . | .
O=S(=O)(Nc1ccncc1)c1ccc(Cl)cc1 | . | . | . | . | . | -0.37
CCC(c1nnnn1Cc1ccco1)N(CCc1ccccc1)Cc1cc2cc(C)ccc2[nH]c1=O (centres undefined) | 1 | 75.9 | 22.2* | 87.7 | 1.8 | 0.48
COc1ccc(CC(=O)NCc2cccs2)cc1 | 1.2 | 70.5 | 30.4* | 92.6 | 13.8 | 0.37
COC(=O)c1sccc1NS(=O)(=O)c1ccc(OC)cc1 | 1.3 | 69.5 | 15.3* | 84.3 | 10.4 | -1.22
CCOC(=O)c1cnc2ccc(OCC)cc2c1N1CCN(c2ccccc2OC)CC1 | 1.1 | 66.8 | 28.9* | 86.7 | . | -1.94
Cc1ccccc1Cc1c(C)nc2c(C(=O)NCc3ccco3)cnn2c1C | 1 | 91.6 | 39.7* | 106.0 | 7.8 | -0.7
C=CCn1c(=O)c2c3c(sc2n2c(Nc4ccc(OC)cc4)nnc12)CCCC3 | 1.2 | 77.8 | 90.3 | 95.4 | -3.0 | -2.19
C=CCN=C(NC#N)SCC(=O)c1cccc(OC)c1 | 2* | 95.7 | 34.7* | 92.2 | -6.7 | -1.32
COCCOC(=O)c1c(C)nc(SCC(=O)Nc2cccc3ccccc23)c(C#N)c1-c1ccco1 | 1.1 | 55.8 | 11.3* | 92.5 | . | -2.28
COC(=O)c1c(O)cc(C(C)(C)C)n(-c2ccccc2)c1=O | . | . | . | . | . | -0.11
[O-][n+]1onc2c1CCc1c-2nn(-c2ccccc2Cl)[n+]1[O-] | 1 | 62.9 | . | 56.0 | 10.2 | 0.72
O=C(Cn1c(SCC(=O)N2CCc3ccccc32)nc2ccccc21)NC1CCCC1 | 1.2 | 76.3 | 28.6* | 102.7 | . | -1.61
CCOC(=O)c1nnn(-c2nonc2N)c1CN1CCc2ccccc2C1 | 1.2 | 89.5 | 81.0 | 92.5 | -7.8 | 0.12
SMILES | MT1-MMP txn act | HUVEC inhibit | H69AR growth 86K | Fibroblast inh | Jurkat tox 60K | Pyk2 oligo antag
O=C(CSc1nc2cc(S(=O)(=O)N3CCOCC3)ccc2o1)NC1CCCc2ccccc21 (centres undefined) | 1.1 | 82.1 | 52.4 | 93.5 | -1.6 | -0.22
Oc1c(Cl)cc(Cl)c2c1NCCC2 | 1.1 | 67.9 | 4.4* | 87.7 | 2.4 | 0.99
O=C(Nc1ccc(Cc2ccncc2)cc1)c1ccco1 | 1.3 | 89.0 | 103.1 | 102.5 | -8.9 | -0.07
COc1cc2nc(SCC(=O)NC3CC3)n(CCC3=CCCCC3)c(=O)c2cc1OC | 1.1 | 24.8* | 33.6* | 76.2 | -3.2 | .
COC(=O)c1ccc(NC(=O)CN2C(=O)CCC2=O)cc1 | 1 | 100.7 | 100.0 | 108.7 | 2.1 | -0.34
CCOC(=O)c1nnc(-c2ccc(C)cc2)nc1Oc1ccc(Cl)cc1Cl | . | . | . | . | . | 0.98
CC(=O)OCC(=O)Nc1ccc(C(C)=O)cc1 | 1 | 96.9 | 38.9* | 101.5 | . | 0.29
CCOC(=O)c1c(C)oc2c1c(C(c1cccnc1)N1CCN(C)CC1)c(O)c1ccccc12 (centres undefined) | 1.7 | 8.4* | 2.1* | 50.7 | 6.3 | .
COc1cccc(NC(=O)Cc2nnc(SCCOc3ccccc3)n2C)c1 | 1.3 | 104.9 | 53.8 | 93.5 | 2.7 | 2.09

High-throughput results: PubChem, several laboratories
